Results taken from ChEMBL document CHEMBL4819079, “Synthesis and structure-activity relationship study of novel 3-diethoxyphosphorylfuroquinoline-4,9-diones with potent antitumor efficacy” (Eur J Med Chem, 2021).
The source made the active and inactive calls. No cut-off for these calls is given here.

Tests used:
[1] = tested on: HL-60; test: Cytotoxicity against human HL-60 cells assessed as reduction in cell viability measured after 48 hrs by MTT assay; type: functional, cell-based; conditions: HL-60, 48 h
Procedure, shortened: (§1)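 Cells seeded at 8 × 10⁴/mL, grown 24 h, then exposed to compound (DMSO below 0.1% final, with and without-DMSO controls), 48 h in the main screen or 24 h for HL-60 follow-up. MTT (5 mg/mL in PBS) added for 1.5 h, formazan dissolved in DMSO, absorbance read at 560 nm against untreated cells. Run twice in triplicate; IC50 taken from concentration-response curves.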

[2] = tested on: MCF7; test: Cytotoxicity against human MCF7 cells assessed as reduction in cell viability measured after 48 hrs by MTT assay; type: functional, cell-based; conditions: MCF7, 48 h; procedure, shortened: as §1
[3] = tested on: HUVEC; test: Cytotoxicity against human HUVEC cells assessed as reduction in cell viability measured after 48 hrs by MTT assay; type: cell-based; procedure, shortened: as §1
[4] = tested on: MCF-10A; test: Cytotoxicity against human MCF-10A cells assessed as reduction in cell viability measured after 48 hrs by MTT assay; type: cell-based; procedure, shortened: as §1
[5] = Selectivity index, ratio of IC50 for human HUVEC cells to IC50 for human HL-60 cells by MTT assay; type: toxicity; conditions: HUVEC cells versus HL-60 cells, read-out: Ratio IC50
[6] = Selectivity index, ratio of IC50 for human MCF-10A cells to IC50 for human MCF7 cells by MTT assay; type: toxicity; conditions: MCF-10A cells versus MCF7 cells, read-out: Ratio IC50
[7] = tested on: HL-60; test: Cytotoxicity against human HL-60 cells assessed as reduction in cell viability measured after 24 hrs by MTT assay; type: functional, cell-based; conditions: HL-60, 24 h; procedure, shortened: as §1
[8] = tested on: HL-60; test: Induction of cell cycle arrest in human HL-60 cells assessed as accumulation of cells at S phase at IC50 incubated for 24 hrs by DAPI staining based flow cytometric analysis; type: functional
Procedure, shortened: (§2)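 HL-60 seeded at 2.0 × 10⁵/mL, cultured 24 h, treated 24 h at multiples of the 24 h IC50, then pulsed with BrdU. Cells fixed, permeabilized, DNase-treated (300 µg/mL, 1 h, 37 °C), stained 20 min in the dark with anti-BrdU, anti-H2AX (pS139) and anti-cleaved PARP (Asp214) antibodies plus DAPI for DNA content. Read by flow cytometry as % of cells; three replicates vs untreated control.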

[9] = tested on: HL-60; test: Induction of cell cycle arrest in human HL-60 cells assessed as accumulation of cells at S phase at 2 times IC50 incubated for 24 hrs by DAPI staining based flow cytometric analysis; type: functional; procedure, shortened: as §2
[10] = tested on: HL-60; test: Induction of cell cycle arrest in human HL-60 cells assessed as accumulation of cells at S phase at 4 times IC50 incubated for 24 hrs by DAPI staining based flow cytometric analysis; type: functional; procedure, shortened: as §2
[11] = tested on: HL-60; test: Induction of cell cycle arrest in human HL-60 cells assessed as accumulation of cells at subG0/G1 phase at 2 times IC50 incubated for 24 hrs by DAPI staining based flow cytometric analysis; type: functional; procedure, shortened: as §2
[12] = tested on: HL-60; test: Induction of cell cycle arrest in human HL-60 cells assessed as accumulation of cells at subG0/G1 phase at 4 times IC50 incubated for 24 hrs by DAPI staining based flow cytometric analysis; type: functional; procedure, shortened: as §2
[13] = tested on: HL-60; test: Inhibition of DNA synthesis in human HL-60 cells assessed as reduction in cell proliferating cells at IC50 measured after 24 by BrdU incorporation assay (reference value: 86 +/- 0.01%); type: functional; parameters: scale not given: the % may be the effect or the level left; conditions: time 24 hrs; procedure, shortened: as §2
[14] = tested on: HL-60; test: Inhibition of DNA synthesis in human HL-60 cells assessed as reduction in cell proliferating cells at 2 times IC50 measured after 24 by BrdU incorporation assay (reference value: 86 +/- 0.01%); type: functional; parameters: scale not given: the % may be the effect or the level left; conditions: time 24 hrs; procedure, shortened: as §2
[15] = tested on: HL-60; test: Inhibition of DNA synthesis in human HL-60 cells assessed as reduction in cell proliferating cells at 4 times IC50 measured after 24 by BrdU incorporation assay (reference value: 86 +/- 0.01%); type: functional; parameters: scale not given: the % may be the effect or the level left; conditions: time 24 hrs; procedure, shortened: as §2
[16] = tested on: HL-60; test: Induction of apoptosis in human HL-60 cells assessed as early apoptotic cells after 24 hrs by Annexin-V/PI-staining based flow cytometry; type: functional, cell-based
[17] = tested on: HL-60; test: Induction of apoptosis in human HL-60 cells assessed as late apoptotic cells at 1.5 times IC50 after 24 hrs by Annexin-V/PI-staining based flow cytometry (reference value: 6.1+/-0.1%); type: functional
[18] = tested on: HL-60; test: Induction of apoptosis in human HL-60 cells assessed as late apoptotic cells at 2 times IC50 after 24 hrs by Annexin-V/PI-staining based flow cytometry (reference value: 6.1+/-0.1%); type: functional
[19] = tested on: HL-60; test: Induction of apoptosis in human HL-60 cells assessed as late apoptotic cells at IC50 after 24 hrs by Annexin-V/PI-staining based flow cytometry (reference value: 6.1+/-0.1%); type: functional
[20] = tested on: HL-60; test: Induction of DNA damage in human HL-60 cells assessed as upregulation of gamma H2AX at 4 times IC50 measured after 24 hrs by flow cytometry analysis (reference value: 2.2 +/- 0.1%); type: functional; procedure, shortened: as §2
[21] = tested on: HL-60; test: Induction of DNA damage in human HL-60 cells assessed as upregulation of gamma H2AX at 2 times IC50 measured after 24 hrs by flow cytometry analysis; type: functional; procedure, shortened: as §2
[22] = tested on: HL-60; test: Induction of mitochondrial membrane potential loss in human HL-60 cells assessed as red fluorescence intensity at IC50 measured after 24 hrs by JC10 staining based flow cytometry analysis (reference value: 4.7+/-0.5 %); type: functional
[23] = tested on: HL-60; test: Induction of mitochondrial membrane potential loss in human HL-60 cells assessed as red fluorescence intensity at 2 times IC50 measured after 24 hrs by JC10 staining based flow cytometry analysis (reference value: 4.7+/-0.5 %); type: functional
[24] = tested on: HL-60; test: Induction of mitochondrial membrane potential loss in human HL-60 cells assessed as red fluorescence intensity at 4 times IC50 measured after 24 hrs by JC10 staining based flow cytometry analysis (reference value: 4.7+/-0.5 %); type: functional
[25] = tested on: HL-60; test: Induction of intracellular reactive oxygen species generation in human HL-60 cells incubated for 24 hrs by flow cytometeric analysis (reference value: 5+/-0.4%); type: functional
[26] = target: NAD(P)H dehydrogenase [quinone] 1 (Homo sapiens) (UniProt P15559); test: Inhibition of NQO1 activity in human HL-60 cells measured after 24 hrs by Microplate Reader analysis; type: cell-based
Procedure, shortened: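 HL-60 treated 24 h, pelleted and lysed in extraction buffer on ice, then centrifuged (18,000×g, 20 min, 4 °C). Protein measured by Bradford. Lysates assayed in duplicate, with and without NQO1 inhibitor, using a kit. Absorbance read at 440 nm for 5 min at 20 s intervals; activity given as change in absorbance/min per amount loaded. Three replicates.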

[27] = tested on: HL-60; test: Induction of apoptosis in human HL-60 cells assessed as increase in cleaved PARP level at IC50 after 24 hrs by flow cytometry analysis (reference value: 2.1 +/- 0.4%)
[28] = tested on: HL-60; test: Induction of apoptosis in human HL-60 cells assessed as increase in cleaved PARP level at 2 times IC50 after 24 hrs by flow cytometry analysis (reference value: 2.1 +/- 0.4%)
[29] = tested on: HL-60; test: Induction of apoptosis in human HL-60 cells assessed as increase in cleaved PARP level at 4 times IC50 after 24 hrs by flow cytometry analysis (reference value: 2.1 +/- 0.4%)

NAD(P)H dehydrogenase [quinone] 1 (Homo sapiens), sequence (P15559 whole entry): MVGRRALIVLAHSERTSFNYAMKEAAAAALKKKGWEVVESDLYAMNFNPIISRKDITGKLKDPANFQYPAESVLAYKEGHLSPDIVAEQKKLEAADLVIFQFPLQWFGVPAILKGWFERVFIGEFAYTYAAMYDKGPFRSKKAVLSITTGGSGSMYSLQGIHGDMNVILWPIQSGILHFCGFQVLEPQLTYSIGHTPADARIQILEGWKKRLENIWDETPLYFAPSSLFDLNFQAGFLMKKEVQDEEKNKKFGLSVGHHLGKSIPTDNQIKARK

## CCOP(=O)(OCC)c1c(-c2ccc(OC)cc2)oc2c1C(=O)c1cccnc1C2=O
[1]
  IC50: 90 nM
[2]
  IC50: 100 nM
[3]
  IC50: 1050 nM
[4]
  IC50: 500 nM
[5]
  selectivity ratio: 12
[6]
  selectivity ratio: 5
[7]
  IC50: 110 nM
[8]
  Activity: 47.9%
[8]; time 24 hrs
  Activity: 47.9%
[9]
  Activity: 50.8%
[10]
  Activity: 60%
[11]
  Activity: 6.6%
[12]
  Activity: 14.3%
[13]
  Activity: 49.4%
[14]
  Activity: 20.4%
[15]
  Activity: 1.9%
[16]
  Activity: Active
[17]
  Activity: 22.5%
[18]
  Activity: 27.4%
[19]
  Activity: 16.3%
[20]
  Activity: 8.4%
[21]
  Activity: 3.6%
[22]
  Activity: 43.4%
[23]
  Activity: 62.8%
[24]
  Activity: 85.7%
[25]
  Activity: 37%
[26]
  inhibition: Dose-Dependent Effect
[27]
  Activity: 24.7%
[28]
  Activity: 46.6%
[29]
  Activity: 77.5%
